Bioassay records: PubChem, several laboratories
SKKanGAS inh: S. pyogenes SKKanGAS growth inhibitors in kanamycin, primary screen, streptokinase expression inhibitor project, SKKanGAS strain, BacTiter-Glo luminescence. 6 h. inhibition, % at 7.5 µM. actives 1.3% (n = 300,000);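 active = mean replicate score, as percent of positive control median, at least 50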;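 also: strain carries kanamycin resistance gene driven by streptokinase promoter and grows in 40 µg/ml kanamycin; loss of luminescence reflects streptokinase promoter inhibition or plain growth inhibition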
CSC inhib: cancer stem cell viability inhibitors, primary screen, luminescence. AID 2717, 2010. actives 1.1% (n = 300,000). cancer stem cell-like cells viability. inhibition, % at 7.5 µM; in the data active = inhibition above about 75%; tested in HMLE shEcad cells
Beta cell apopt: inhibitors of cytokine-induced beta cell apoptosis, primary screen, luminescence; actives 0.8% (n = 300,000); protection from apoptosis, % (concentration not given with the values); INS-1E cytokine-induced death, ATP luminescence, 48 h; percent of positive-control rescue, neutral wells zero;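 active = Every replicate reaches about 75%, or at least half do and their mean reaches it too, limit read from the data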;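 also: higher means more ATP so stronger rescue from cytokine killing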
Mdm2-MdmX inh: inhibitors of human Mdm2-MdmX association, primary screen, cell-based, luminescence, split luciferase, SaOS-2, uHTS; Protein Mdm4 (Homo sapiens) + E3 ubiquitin-protein ligase Mdm2 (Homo sapiens), …; SaOS-2 split-luciferase Mdm2/MdmX complementation; inhibition, % at 8 µM; actives 3% (n = 330,000);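 active = inhibition of at least 50% at 8 µM in the primary screen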
Calb FLC: C. albicans growth inhibition with fluconazole, primary screen, CaCi-2 strain, Alamar Blue fluorescence | actives 0.57% (n = 300,000) | C. albicans CaCi-2 (fluconazole-resistant clinical isolate) + fluconazole, 48 h | growth inhibition, % (no concentration beside the values);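 active = growth inhibition above about 58% in most replicates, limit read from the data, passing the limit was not always enough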;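 also: all wells also contain fluconazole at 8 µg/ml as a sub-toxic cotreatment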
T cruzi repl: inhibitors of intracellular T. cruzi growth, primary screen, luminescence, NIH3T3 host cells; inhibition, % (no concentration beside the values); AID 1885, 2009; T. cruzi beta-gal in NIH3T3, 90 h; actives 1.4% (n = 300,000);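 active = mean inhibition across valid replicates above about 55%, limit read from the data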;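 also: signal also drops with host cell toxicity which is not excluded here; higher percent means less beta-gal luminescence so fewer parasites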
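System: Mouse NIH/3T3 fibroblasts infected with β-gal-expressing T. cruzi Tulahuen C4 | Quantity: NIH/3T3 cells, 5,000 per well | Reagent: 5000 reporter trypomastigotes per well | Dosing: Compound pinned at 50 nL/well, DMSO | Schedule: 3 h host attachment, then at least 90 h co-culture | Detection: GalScreen luminescence, 60 min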
Mdm2-MdmX conf: Mdm2-MdmX complex disruptors, retested hits, confirmation, luminescence, single concentration; shares compounds with Mdm2-MdmX inh; Mdm2-MdmX binding, luminescent assay; inhibition, % at 8 µM; actives 55% (n = 10,000); AID 489028, 2010; in the data active = inhibition above about 40%
Full FLuc ctr: full-length luciferase signal inhibition, confirmation, counter-screen for Mdm2/MdmX interaction inhibitor project, cell-based, single concentration, SaOS-2; SaOS-2 full-length luciferase counterscreen, luminescence; AID 504607, 2011; shares compounds with Mdm2-MdmX inh; inhibition, % at 8 µM; actives 77% (n = 6,200);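 active = mean inhibition at 8 µM reaching about 37%, which flags the compound as non-specific, limit read from the data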;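 also: p53-null SaOS-2 cells with luciferase driven by a doxycycline-inducible promoter; compound on cells about two nights before reading with doxycycline added after day one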
A number is an active result; . = inactive; ? = inconclusive; / = no result shown. Most compounds without a hit are left out; they make up all but 5.7% or so of the library.

SMILES	SKKanGAS inh	CSC inhib	Beta cell apopt	Mdm2-MdmX inh	Calb FLC	T cruzi repl	Mdm2-MdmX conf	Full FLuc ctr
C[C@@H]1CC[C@@]2(NC1)O[C@H]1C[C@H]3[C@@H]4CC=C5C[C@@H](O)CC[C@]5(C)[C@H]4CC[C@]3(C)[C@H]1[C@@H]2C	.	.	.	57.8	78.6	.	.	/
C[C@@H]1O[C@@H](O[C@H]2C[C@@H](O)[C@]3(CO)[C@H]4[C@H](O)C[C@]5(C)[C@@H](C6=CC(=O)OC6)CC[C@]5(O)[C@@H]4CC[C@]3(O)C2)[C@H](O)[C@H](O)[C@H]1O	.	95	.	83	/	.	80	.
CCCCN=C[C@]12CCC(O)CC1(O)CCC1[C@@H]2CC[C@]2(C)[C@H](C3C=CC(=O)O3)CCC12O (some centres not stated)	.	98.6	.	58.8	.	.	69.8	49.9
CC12CCC3C(CC=C4CC(O)CCC43C)C1C/C(=C\c1cccc(F)c1)C2=O (configuration not stated)	.	.	.	60	.	.	.	/
Cc1cccc(NC(=O)N2C[C@H]3C[C@@H](C2)c2cccc(=O)n2C3)c1	.	.	.	.	.	.	/	/
CC(C)[C@H]1CC2C3CC=C4C[C@@H](O)CC[C@]4(C)C3CC[C@]2(C)[C@H]1O (some centres not stated)	/	.	.	.	/	/	/	/
COc1ccc(CN2CCN(Cc3ccccc3OC)CC2)cc1	.	.	.	.	.	.	/	/
CCCC1C(C#N)=C(N)Oc2c1c(=O)oc1ccccc21 (configuration not stated)	.	.	.	.	.	.	/	/
CC12CC[C@H]3[C@@H](CCC4(O)C[C@H](O)CCC34/C=N/NC(=O)c3ccccc3Cl)C1(O)CCC2C1=CC(=O)OC1 (some centres not stated)	.	.	.	.	.	.	/	/
Cc1ccc(Oc2cc(NN3CCCCC3)c([N+](=O)[O-])cc2[N+](=O)[O-])c([N+](=O)[O-])c1	.	.	.	51	.	.	.	/
COc1ccc(/C=C/C(=O)c2c(O)n(CCC3=CCCCC3)c(=O)[nH]c2=O)cc1OC	.	.	.	69.5	.	.	.	/
O=NN1CCCCC1	/	.	.	.	/	/	/	/
CCOc1cccc(=NC2CCCCC2)c2c(C)n(C)c(C)c12	.	.	.	53.8	.	.	.	/
C[C@]12CCC3C(CCC4=CC(O)CC[C@@]43/C=N/O)C1(O)CCC2C1=CC(=O)OC1 (some centres not stated)	.	115.4	.	58.4	.	.	72.0	.
OC[C@H]1O[C@@H](n2cnc3cc(Cl)c(Cl)cc32)[C@H](O)[C@@H]1O	/	.	/	.	/	/	/	/
CCCCCCCCCCCCCCCC[N+](C)(C)C	102.9	102.0	117.1	90.0	102.1	.	76.2	.
CCN1C[C@]2(CO)CC[C@H](OC)[C@@]34C2[C@H](OC)[C@@](O)(C13)[C@@]1(O)C[C@H](OC)[C@H]2C[C@@H]4[C@@H]1[C@H]2OC	.	.	.	.	.	.	/	/
O=c1c2ccccc2nc(/C=C/c2ccc([N+](=O)[O-])o2)n1-c1ccc(O)cc1	.	/	/	75	98	.	85	.
CC(=O)O[C@@H]1/C=C/[C@](C)(O)C[C@@H](C)C/C=C/[C@H]2[C@@H]3O[C@]3(C)[C@@H](C)[C@H]3[C@H](Cc4ccccc4)NC(=O)[C@@]312	.	.	.	77.8	.	.	51.5	42.2
COc1ccc(CCN)cc1OC	.	.	.	.	.	.	/	/
COC(=O)C1=C(c2ccc(S(C)(=O)=O)cc2)C[C@@H]2CC[C@H]1N2C(=O)NCc1cccc2ccccc12	.	.	.	.	.	.	/	/
C=CCn1c(O)c(C(CC)=Nc2ccc(N(C)C)cc2)c(=O)[nH]c1=O	57	.	.	.	.	.	/	/
COc1ccc(C(C)=O)cc1Cc1c(O)[nH]c(=S)[nH]c1=O	.	.	.	.	.	.	/	/
COc1ccccc1CN1CCN(Cc2ccc(Cl)cc2)CC1	.	.	.	.	?	58	/	/
O=C1N(CN2CCOCC2)c2ccccc2C1(O)c1c[nH]c2ccccc12 (configuration not stated)	.	/	.	.	.	.	/	/
SMILES	SKKanGAS inh	CSC inhib	Beta cell apopt	Mdm2-MdmX inh	Calb FLC	T cruzi repl	Mdm2-MdmX conf	Full FLuc ctr
Cc1cccc(-n2c(/C=C/c3ccc([N+](=O)[O-])o3)nc3ccccc3c2=O)c1	.	89	.	94	.	.	57	42
CC/C(=C\C=C\[C@@H]1C=C[C@@H]2CCC[C@H]2[C@@H]1C(=O)c1ccc[nH]1)[C@@H]1O[C@@H]([C@@H](C)C(=O)O)CC[C@@H]1C	131	90	.	84	.	65	74	37
COc1ccccc1-n1c(-c2ccc(C)cc2)nc2ccccc2c1=O	.	/	/	.	.	.	/	/
Fc1ccccc1N1CCN(Cc2c(F)cccc2F)CC1	.	.	.	.	.	.	/	/
CC(=O)NC(Cc1ccc(N(CCCl)CCCl)cc1)C(=O)O (configuration not stated)	.	.	/	.	.	.	/	/
COc1ccc(N2CCN(C(CNC(=O)Oc3ccccc3)c3cccnc3)CC2)cc1 (configuration not stated)	.	.	.	.	.	62	/	/
